Rows were chosen to be rich in hits. Some 5.7% of all compounds tested hit in one or more screens of this group.
SKKanGAS inh: inhibitors of SKKanGAS S. pyogenes growth in kanamycin (SK-promoter or general growth effect). AID 1662. BacTiter-Glo, 6 h. 300,000 compounds, 1.3% hits. inhibition, % at 7.5 µM;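 active means mean replicate score, as percent of positive control median, at least 50; inconclusive means mean below 50 but one replicate at or above 50; inactive means mean and every replicate below 50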;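 further: strain carries kanamycin resistance gene driven by streptokinase promoter and grows in 40 µg/ml kanamycin; loss of luminescence reflects streptokinase promoter inhibition or plain growth inhibition; 0% = median of DMSO wells and 100% = positive control at its reference dose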
CSC inhib: blocks cancer stem cells; cancer stem cell-like cells viability, luminescence; 300,000 compounds, 1.1% hits; inhibition, % at 7.5 µM; in the data active means inhibition above about 75%; inconclusive means no clear call, values can overlap the other calls; tested in HMLE shEcad cells
Beta apoptosis: beta cell apoptosis inhibition | INS-1E cytokine-induced death, ATP luminescence, 48 h; percent of positive-control rescue, neutral wells zero | protection from apoptosis, % (test concentration not listed) | 300,000 compounds, 0.8% hits | AID 435005;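 active means Every replicate reaches about 75%, or at least half do and their mean reaches it too, limit read from the data; inconclusive means At least half of replicates reach the limit but their mean does not; inactive means Under half of replicates reach the limit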;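 further: 0% = cytokine-treated negative control wells and 100% = positive control rescue; higher means more ATP so stronger rescue from cytokine killing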
Mdm2 MdmX PPI: human Mdm2/MdmX binding inhibition; SaOS-2 split-luciferase Mdm2/MdmX complementation, luminescence; inhibition, % at 8 µM; 330,000 compounds, 3% hits; O15151+Q00987;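 active means inhibition of at least 50% at 8 µM in the primary screen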
T cruzi repl: blocks replication of Trypanosoma cruzi; T. cruzi beta-gal in NIH3T3, luminescence, 90 h; inhibition, % (no concentration beside the values); 300,000 compounds, 1.4% hits; AID 1885;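 active means mean inhibition across valid replicates above about 55%, limit read from the data; inconclusive means mean below that limit but half or more replicates reach it; inactive means mean below it, under half of replicates reach it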;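 further: signal also drops with host cell toxicity which is not excluded here; 0% = plate median of DMSO wells and 100% = zero luminescence signal; higher percent means less beta-gal luminescence so fewer parasites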
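Material: NIH/3T3 host cells with β-galactosidase reporter T. cruzi; Input: 5,000 host fibroblasts per well; Medium: DMEM, 2% fetal bovine serum; Compound: 50 nL DMSO compound solution per well; Schedule: 3 h host attachment, then at least 90 h co-culture; Detection: luminescent β-galactosidase signal after 60 min lysis.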
Calb FLC: C. albicans growth modulation with fluconazole | 300,000 compounds, 0.57% hits | C. albicans CaCi-2 (fluconazole-resistant clinical isolate) + fluconazole, Alamar Blue growth, 48 h | growth inhibition, % (no concentration beside the values);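 active means growth inhibition above about 58% in most replicates, limit read from the data, passing the limit was not always enough; inconclusive means exactly half the replicates above a set limit; inactive means most replicates below a set limit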;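 further: all wells also contain fluconazole at 8 µg/ml as a sub-toxic cotreatment; 0% = median of DMSO wells and 100% = median of geldanamycin control wells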
* hit, by the source's call; ? = inconclusive; nt = no result shown.

SMILES	SKKanGAS inh	CSC inhib	Beta apoptosis	Mdm2 MdmX PPI	T cruzi repl	Calb FLC
O=C(Nc1ccccc1)Nc1cccc(C(F)(F)F)c1	2	-1	26	29	40	?
COc1cc(-c2nc3ccc(C)cn3c2NCc2ccccc2)ccc1SC1CCCCC1	32	29	110*	49	42	4
CCOC(=O)N/N=C(/C)c1ccc([N+](=O)[O-])o1	6	-8	-5	37	57*	19
CCOc1ccc2nc(N(CCN(C)C)C(=O)c3ccc4c(c3)CCCC4)sc2c1	-3	0	3	-1	?	-9
Cc1c(NC(=S)N/N=C\c2ccccc2O)c(=O)n(-c2ccccc2)n1C	-3	-2	2	9	-30	-14
COc1cccc(C(=O)Oc2ccc(/C=N/Nc3ccc(C(=O)O)cc3)cc2OC)c1	55*	-6	-5	-24	2	46
O=C(Nc1nc(-c2ccc(S(=O)(=O)N3CCCCCC3)cc2)cs1)c1cccs1	12	-16	18	17	70*	8
O=C(Cn1[nH]c(=O)c2ccccc2c1=O)OCC(=O)c1ccccc1	nt	-17	-3	7	nt	nt
O=C(c1ccc(Cl)nc1)c1cccs1	-4	-8	-4	-11	-15	1
Cc1ccc2nc(-c3ccc(-c4cccc(Cl)c4)cc3)c(NCc3ccccc3)n2c1	11	91*	121*	-17	14	-2
Oc1cccc(-c2nc3ccc4ccccc4c3c3c2CCC3)c1	63*	-5	5	-93	29	32
Cc1cccc(S(=O)(=O)N2CCC(CO)(Cc3ccccc3)CC2)c1	-16	nt	-6	13	-12	2
COc1cc(CN2CCCC(CCC(=O)NCc3ccc(C)o3)C2)cc2c1OCO2 (configuration not stated)	-9	7	-5	17	69*	-2
Cc1cc(OC(=O)c2cccc(Cl)c2)c([N+](=O)[O-])c(=O)[nH]1	-1	-7	-6	16	-11	6
CC(C)[C@H](NC(=O)N1CC(=O)Nc2ccccc21)C(=O)N[C@@H](Cc1ccccc1)C(=O)O	94*	0	nt	22	-6	-5
COc1ccccc1C(=O)NC(=S)NNC(=O)c1sc2ccccc2c1Cl	118*	55	12	42	-55	4
Cc1cccnc1NC(=O)C1CCC1	0	-14	2	-1	-7	-12
Cc1c(C(=O)Nc2ccc(-c3nnc4n3CCCCC4)cc2)oc2c1ccc1ccccc12	31	117*	32	23	56*	4
CN(C)CCOCCOc1ccc(Cl)cc1Br	-7	-3	-6	15	64*	?
Cc1cc(C(=O)NNc2ccc(Cl)cc2)no1	-2	117*	-7	6	37	103*
Cc1ccc(C(C)(C)NC(=O)C2CCC(=O)N(Cc3ccccc3F)C2)cc1 (configuration not stated)	6	-3	6	8	5	-5
COc1cc(C(=O)NCc2cccc(Cl)c2)ccc1OCC(=O)N1CCOCC1	-5	-11	nt	1	1	-2
c1ccc2nc3c(nc2c1)[nH]c1ccccc13	-1	-1	nt	-191	-3	2
CN(C)CCn1c(=O)n(Cc2ccccc2)c(=O)c2c3c(sc21)CCCCC3	5	-7	8	-3	59*	-3
Cc1ccc(C(=O)c2oc3nc(C)cc(C)c3c2N)cc1	-4	-5	9	-18	-2	121*
SMILES	SKKanGAS inh	CSC inhib	Beta apoptosis	Mdm2 MdmX PPI	T cruzi repl	Calb FLC
COc1ccc(-n2c(=S)[nH]c3cc(C(=O)NCc4cccnc4)ccc3c2=O)cc1	-2	-9	nt	-2	-7	4
O=C(O)c1ccc2c(=O)n3c(nc2c1)/C(=C/c1ccc(Cl)c(Cl)c1)CC3	9	-17	3	17	-8	-1
O=C(COC(=O)CSc1ccc([N+](=O)[O-])cc1)NCCC1=CCCCC1	nt	nt	-2	-31	nt	nt
COc1ccc(/C=C(\C#N)C(=O)N2CCOCC2)cc1Br	0	-8	-7	19	-7	45
COc1ccc(-c2noc3c2-c2nc(-c4ccccc4C)sc2CC3)cc1	0	76*	1	41	-4	0
COC(=O)c1ccccc1NC(=O)C(C)c1ccc([N+](=O)[O-])cc1 (configuration not stated)	-1	18	-2	-10	9	-23
Cc1[nH]n(-c2ccccc2)c(=O)c1/C=N\NC(=O)C1COc2ccccc2O1 (configuration not stated)	65*	8	78*	8	-32	-3
Cn1c(CNC(=O)CNC(=O)c2cccc(F)c2)cc(=O)n(C)c1=O	-2	-11	-1	28	-11	3
c1ccc(C2CCCN(Cc3nc(CC4CC4)no3)CC2)cc1 (configuration not stated)	-1	-11	-10	-6	17	1
Cc1ccccc1C(=O)N1CCN(c2ncnc3c2cnn3-c2ccccc2)CC1	-1	5	-1	-6	7	2
O=S(=O)(Nc1cccc(-c2ccc3nncn3n2)c1)c1cccc(F)c1	13	-4	2	9	-2	0
COc1ccc(-c2nc(C#N)c(NCc3cccnc3)o2)cc1OC	4	-18	5	9	64*	-7
CC1CCN(CCOCCOc2ccc(Cl)cc2Br)CC1	-3	62	10	13	64*	14
COc1ccc(Cl)cc1C(=O)NNC(=O)c1cccc([N+](=O)[O-])c1	6	-7	5	7	-4	4
CC(=O)Nc1ccc(C2=CC(=O)C[C@H](c3ccc4c(c3)OCO4)C2)cc1	nt	13	91*	-4	nt	nt
COc1ccc(NC(=O)COC(=O)c2cccn2C)cc1S(=O)(=O)N1CCCCC1	nt	-4	7	22	nt	nt
COc1cccc(CNC(=O)CCC2CCCN(C(=O)c3ccc(OC)o3)C2)c1 (configuration not stated)	-7	-12	1	-11	6	5
Cc1ccc2[nH]c3nc(N/N=C/c4cccc(O)c4)nnc3c2c1	3	81*	-3	20	-18	4
CCOC(=O)c1cnn(-c2nc3c(C)cccc3s2)c1C(F)(F)F	88*	7	2	2	-14	?
COc1ccc(NC(=O)COc2cccc3c2OC(C)(C)C3)c(OC)c1	nt	nt	nt	3	nt	nt
CCOC(=O)c1c(C)n(CCNC(C)=O)c2ccc(OC)cc12	1	-11	-4	-5	-8	10
CCCc1cc(-c2nc(N)ncc2-c2ccc3c(c2)OCCCO3)c(O)cc1OC	17	173*	0	40	58*	-3
O=C(CN1C(=O)c2ccccc2S1(=O)=O)NC(Nc1ccccc1F)C(Cl)(Cl)Cl (configuration not stated)	4	-1	-3	8	-9	10
COc1ccc(-c2ccc(C)cc2)cc1[C@H]1[C@@H]2C=CCC[C@@]2(C)C(=O)N1Cc1ccccc1	41	115*	4	40	32	14
CCOC(=O)c1cnn(-c2nc(-c3cccc(F)c3)cs2)c1C(F)(F)F	64*	-11	-2	-13	-4	4
